Assays:
Pa02c cells = experiment: Cell cytotoxicity assay; assay type: cell-based; details: Homo sapiens, 48 h, read-out: PaO2c EC50
Procedure, shortened: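 Low-passage patient-derived pancreatic Pa02c cells, kept in DMEM with 10% FBS. Plated at 2000 cells/well in poly-D-lysine-treated plates and grown overnight at 37 °C, 5% CO2. Test compound in 5% FBS DMEM, 5-point 1:2 serial dilution from 100 µM, with DMSO vehicle and drug-background wells, for 48 h. Medium then refreshed and Alamar Blue added (10% final) for 4 h. Fluorescence read, background-subtracted, normalized to media alone.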

APE1 = APE1 (Homo sapiens, UniProt P27695); experiment: APE1 endonuclease; assay type: biochemical
Chain of APE1 (P27695 whole entry): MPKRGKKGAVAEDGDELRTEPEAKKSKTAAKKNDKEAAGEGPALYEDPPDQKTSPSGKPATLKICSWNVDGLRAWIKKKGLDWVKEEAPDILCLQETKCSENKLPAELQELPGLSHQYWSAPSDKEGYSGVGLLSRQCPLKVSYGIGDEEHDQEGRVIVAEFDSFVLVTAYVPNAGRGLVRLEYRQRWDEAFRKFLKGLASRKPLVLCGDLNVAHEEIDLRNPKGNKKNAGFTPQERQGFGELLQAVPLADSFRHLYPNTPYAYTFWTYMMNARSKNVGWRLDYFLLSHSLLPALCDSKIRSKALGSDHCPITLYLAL
Procedure, shortened: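 Purified full-length APE1 (0.25-1.25 nM) added to 50 nM duplex substrate (6-FAM strand with tetrahydrofuran AP-site mimic annealed to a quencher strand) in 50 mM Tris, 1 mM MgCl2, 50 mM NaCl, pH 7.5. Compounds in triplicate, 10-point 1:2 dilutions from 100 μM. Fluorescence read kinetically at five 1-min intervals immediately; reaction rate compared with DMSO vehicle.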

`Cc1ccc(S(=O)(=O)n2cccc2[C@@H]2NC(=O)[C@H](Cc3c[nH]c4ccccc34)NC(=O)C[C@H](CCc3ccccc3)NC(=O)C/C=C/[C@@H]2C)cc1` [Compound 20, (3S,7S,13S,14R,E)-3-((1H-Indol-3-yl)methyl)-13-methyl-7-phenethyl-14-(1-tosyl-1H-pyrrol-2-yl)-1,4,8-triazacyclotetradec-11-ene-2,5,9-trione] showed an EC50 (Pa02c cells) of over 100 µM.
Compound `Cc1ccc(S(=O)(=O)n2cccc2[C@@H]2NC(=O)[C@H](Cc3c[nH]c4ccccc34)NC(=O)CCNC(=O)C/C=C/[C@@H]2C)cc1` [Compound 19, (3S,13S,14R,E)-3-((1H-Indol-3-yl)methyl)-13-methyl-14-(1-tosyl-1H-pyrrol-2-yl)-1,4,8-triazacyclotetradec-11-ene-2,5,9-trione] has an IC50 (APE1) of 16.9 µM.
For `Cc1ccc(S(=O)(=O)n2cccc2[C@@H]2NC(=O)[C@H](Cc3c[nH]c4ccccc34)NC(=O)C[C@@H](CCc3ccccc3)NC(=O)C/C=C/[C@@H]2C)cc1` [Compound 21, (3S,7R,13S,14R,E)-3-((1H-Indol-3-yl)methyl)-13-methyl-7-phenethyl-14-(1-tosyl-1H-pyrrol-2-yl)-1,4,8-triazacyclotetradec-11-ene-2,5,9-trione], the EC50 (Pa02c cells) was over 100 µM.

Source: paper PMC6583781 (Journal of medicinal chemistry, 2019)
